ChEMBL document CHEMBL1123363, “(5-Amino-1,3-dimethyl-1H-pyrazol-4-yl)(2-fluorophenyl)methanones . A series of novel potential antipsychotic agents” (J Med Chem, 1986)
Active and inactive are the calls of the source. The calls are words filed in the database; no cut-off is given here.

Tests used:
Dopamine receptor = test: Binding affinity for dopamine receptor in rat striatal membrane using [3H]haloperidol as radioligand; type: cell membranes, Striatum
Summary of the method: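 Nonspecific binding defined with (+)-butaclamol at 0.1 μM final. IC50 fitted by nonlinear curve fit from four or five concentrations in triplicate.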

Mus musculus [1] = species: Mus musculus; test: Ability to inhibit locomotor activity using ataxia test.; type: functional; conditions: read-out: MED
Summary of the method: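 Male Swiss–Webster mice (20–30 g, unfasted), nine per dose in groups of three, dosed ip in 0.2% methocel (dose as parent compound) 1 h before testing. Ataxia was scored first on an inverted screen over 60 s as % of mice falling. […] ED50 from at least three doses.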

Rattus norvegicus [2] = test: Suppression of conditional avoidance after peroral administration; type: functional; conditions: po
Summary of the method: (§1)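 Fasted male Wistar rats (150–250 g) were trained to jump to a platform at a buzzer to avoid grid shock (1.1 mA/s). After oral dosing they were tested every 20 min for 6 h over 19 trials, 10 rats per dose, each rat used once. Peak effect was the mean of the four consecutive trials with the largest effect, computed from response latency. ED50 read graphically from at least three doses.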

[3] = Binding affinity against […] in rat striatal membrane using [3H]haloperidol
[4] = Compound was tested for inhibition of extrapyramidal side effect test in cebus monkey; type: functional; conditions: read-out: MED
Summary of the method: (§2)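 Groups of three to six were then dosed by gavage and observed hourly for 6–8 h for dystonia or dyskinesia. Any unequivocal sign counted as a positive response. Minimal effective dose was determined in at least three animals.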

Mus musculus [5] = test: Compound was tested for inhibition of apomorphine-induced climbing in mice after intraperitoneal administration; type: functional; conditions: ip
Summary of the method: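 Male Swiss–Webster mice (25–35 g), ten per dose, acclimated 30 min in cylindrical cages, dosed ip, then given apomorphine 3 mg/kg sc 1 h later. Climbing scored in 30-s tests every 5 min for 30 min, starting 15 min after apomorphine. At least three doses; ED50 by nonlinear regression.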

Rattus norvegicus [6] = test: The compound was tested for inhibition of conditional avoid in rats after peroral administration; type: functional; conditions: po; summary of the method: as §1
[7] = Inhibition of sidman avoid in squirrel monkeys after peroral administration; type: functional; conditions: po
Summary of the method: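 Mature squirrel monkeys, trained on a modified Sidman avoidance lever schedule, were dosed orally and tested in 6-h sessions. Inhibition was expressed as % of each animal's own nondrug responding. At least three doses were given to four animals, with sessions at least 1 week apart. ED50 from nonlinear regression.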

Rattus norvegicus [8] = species: Rattus norvegicus; test: Compound was tested for its potential to produce clonic seizures in rats; + indicates compound is causing seizures; type: functional, organism-based
Summary of the method: (§3)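 Any sign of seizure marked the compound as seizure-causing; the outcome was not quantified.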

Rattus norvegicus [9] = species: Rattus norvegicus; test: Compound was tested for its potential to produce clonic seizures in rats; + indicates that they are causing seizures; type: functional, organism-based; summary of the method: as §3
Rattus norvegicus [10] = test: Antagonized affect on the accumulation of the brain dopamine induced by butyrolactone (GBL) at 5 mg/kg after intraperitoneal administration; type: functional; set-up: scale not given: the % may be the effect or the level left
[11] = biological target: Beta-1 adrenergic receptor (Rattus norvegicus, UniProt P18090); test: Binding affinity against beta-1 adrenergic receptor in rat brain using [3H]DHA; type: tissue-based
Sequence of Beta-1 adrenergic receptor (P18090 whole entry): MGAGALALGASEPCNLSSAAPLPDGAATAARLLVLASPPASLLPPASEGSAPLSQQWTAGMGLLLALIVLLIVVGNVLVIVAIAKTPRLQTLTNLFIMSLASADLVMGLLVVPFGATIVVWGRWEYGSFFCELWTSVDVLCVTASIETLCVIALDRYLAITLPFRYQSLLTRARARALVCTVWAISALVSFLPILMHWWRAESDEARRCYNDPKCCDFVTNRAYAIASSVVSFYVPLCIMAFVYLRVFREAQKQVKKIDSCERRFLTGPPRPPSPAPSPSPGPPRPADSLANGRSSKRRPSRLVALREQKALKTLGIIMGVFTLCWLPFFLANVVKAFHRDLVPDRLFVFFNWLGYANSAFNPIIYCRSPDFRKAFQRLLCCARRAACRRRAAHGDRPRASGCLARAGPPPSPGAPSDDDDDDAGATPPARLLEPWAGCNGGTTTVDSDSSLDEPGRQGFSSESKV
Summary of the method: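 β1 binding was run on rat cerebral cortex membranes from male Long–Evans rats (150–250 g) with [3H]dihydroalprenolol at 0.5 nM final. Nonspecific binding was defined with (−)-alprenolol at 1 μM final. IC50 from four or five concentrations by nonlinear curve fit.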

[12] = biological target: T1, Beta-2 adrenergic receptor (Rattus norvegicus, UniProt P10608); test: (§4) Binding affinity against beta-2 adrenergic receptor in rat brain using [3H]DHA; type: tissue-based
T1 sequence (P10608 whole entry): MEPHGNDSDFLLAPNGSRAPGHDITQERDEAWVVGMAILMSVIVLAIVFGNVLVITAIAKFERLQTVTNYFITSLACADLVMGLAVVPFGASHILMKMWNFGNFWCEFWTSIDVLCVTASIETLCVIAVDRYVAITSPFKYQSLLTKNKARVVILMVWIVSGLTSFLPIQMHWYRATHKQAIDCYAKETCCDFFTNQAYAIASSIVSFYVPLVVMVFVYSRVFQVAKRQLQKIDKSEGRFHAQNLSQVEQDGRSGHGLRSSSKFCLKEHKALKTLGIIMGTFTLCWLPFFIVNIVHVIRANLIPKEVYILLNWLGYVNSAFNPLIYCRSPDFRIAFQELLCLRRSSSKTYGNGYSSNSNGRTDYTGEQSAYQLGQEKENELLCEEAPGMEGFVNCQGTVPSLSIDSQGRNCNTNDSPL
Summary of the method: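 β2 sites in rat cerebellum membranes (male Long-Evans, 150–250 g) with [3H]dihydroalprenolol at 0.5 nM final. (-)-Alprenolol at 1 μM final defined the reference. IC50 from four or five concentrations by nonlinear curve fit.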

Rattus norvegicus [13] = test: Compound was tested for its affect on the accumulation of the dopamine metabolite homovanillic acid (HAV) in the rat striatum at 1 mg/kg dose after peroral administration; type: functional; conditions: route oral
Summary of the method: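 Male Long–Evans rats were dosed orally and decapitated 2 h later. Striatal HVA was isolated on Sephadex G-10 and measured spectrofluorometrically, expressed as % control ± SEM.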

Rattus norvegicus [14] = test: Compound was tested for serum prolactin assay method in rats at 1 mg/kg dose after peroral administration; type: functional; conditions: route oral
Summary of the method: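 Seven-week-old male Sprague–Dawley rats, five per group, were dosed orally and killed by decapitation 1 h later. Serum prolactin from trunk blood was measured by radioimmunoassay with [125I]-PRL and expressed as % of control (mean ± SEM).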

Rattus norvegicus [15] = test: Antagonized affect on the accumulation of the brain dopamine induced by butyrolactone (GBL) at 10 mg/kg after intraperitoneal administration; type: functional; set-up: scale not given: the % may be the effect or the level left
Adenylate cyclase = test: The compound was tested for adenylate cyclase activity in rat corpus striatum; type: tissue-based
Summary of the method: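 Striatal homogenates from male Long–Evans rats (200–300 g). Test substance concentration varied with dopamine held at 20 μM. Cyclic AMP formed was measured by radioimmunoassay, in triplicate.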

[16] = biological target: T1, Beta-2 adrenergic receptor; test: as §4; type: tissue-based; remark: listed apart in the source
Summary of the method: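 β2 binding on rat cerebellum membranes (male Long–Evans rats, 150–250 g) with [3H]dihydroalprenolol, 0.5 nM final. Nonspecific binding defined with (-)-alprenolol, 1 μM final. IC50 from four or five concentrations by nonlinear curve fit.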

[17] = Extrapyramidal side effect test in cebus monkey; type: functional; conditions: read-out: MED; summary of the method: as §2
Canis familiaris = test: Compound was tested for inhibition of emesis test in dogs administered perorally; antiemetic; type: functional, organism-based; conditions: Canis lupus familiaris
Mus musculus [18] = test: Compound was tested for inhibition of locomotor activity and ataxia in mice after intraperitoneal administration; type: functional; conditions: ip
Summary of the method: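 Unfasted male Swiss–Webster mice (20–30 g), nine per dose in groups of three, given compound ip in 0.2% methocel 1 h before testing. Ataxia assessed by 60-s inverted screen test, then photocell actophotometer locomotion recorded over 60 min as percent inhibition versus vehicle. At least three doses.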

Rattus norvegicus [19] = test: Compound was tested for inhibition of conditional avoid in rats after peroral administration; type: functional; conditions: po
Summary of the method: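 Fasted male Wistar rats (150–250 g) trained to jump to a platform at a buzzer to avoid grid shock (1.1 mA/s). After oral dosing, tested every 20 min for 6 h over 19 trials, 10 rats per dose. Peak effect from four consecutive trials using response latency. ED50 read graphically from at least three doses.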

[20] = Compound was tested for inhibition of sidman avoid in squirrel monkeys after peroral administration; conditions: Saimiri, po

Compound | IC50 (Dopamine receptor) | minimal effective dose (Mus musculus [1]) | ED50 (Rattus norvegicus [2]) | further results
Cc1nn(C)c(NC(=O)CN(C)CCCN2CCCCC2C)c1C(=O)c1ccccc1F (stereo not given) | > 10 µM | 30 mg/kg | 21 mg/kg | 
Cc1nn(C)c(NC(=O)CN2CCCCC2)c1C(=O)c1ccccc1F | > 10 µM | 30 mg/kg | > 100 mg/kg | 
Cc1nn(C)c(NC(=O)CNCCCNC(C)(C)C)c1C(=O)c1ccccc1F |  | 30 mg/kg | 46 mg/kg | IC50 [3]: > 10 µM
Cc1nn(C)c(NC(=O)CN2CCC3(CC2)C(=O)NCN3c2ccccc2)c1C(=O)c1ccccc1F | > 10 µM | 100 mg/kg | 15.5 mg/kg | 
CSc1ccc2c(c1)N(CCC1CCCCN1C)c1ccccc1S2 (stereo not given) [THIORIDAZINE] |  |  |  | minimal effective dose [4]: 2.5 mg/kg; ED50 (Mus musculus [5]): 3.4 mg/kg; ED50 (Rattus norvegicus [6]): 5.8 mg/kg; ED50 [7]: 4.3 mg/kg
Cc1nn(C)c(N(C)C(=O)C(F)(F)F)c1C(=O)c1ccccc1F |  | > 100 mg/kg |  | Clonic seizures (Rattus norvegicus [8]): causing seizures
Cc1nn(C)c(N(C)S(C)(=O)=O)c1C(=O)c1ccccc1F |  | > 90 mg/kg |  | Clonic seizures (Rattus norvegicus [8]): causing seizures
Cc1nn(C)c(NC(=O)CNCCN(C(C)C)C(C)C)c1C(=O)c1ccccc1F | > 10 µM | 100 mg/kg | 71 mg/kg | 
Cc1nn(C)c(NC(=O)C(F)(F)F)c1C(=O)c1ccccc1F |  | < 10 mg/kg |  | Clonic seizures (Rattus norvegicus [8]): causing seizures
Cc1nn(C)c(NC(=O)C(C)(C)N2CCCC2)c1C(=O)c1ccccc1F | > 10 µM | > 100 mg/kg | > 56 mg/kg | 
Cc1nn(C)c(NC(=O)C(Cl)Cl)c1C(=O)c1ccccc1F |  | 30 mg/kg |  | Clonic seizures (Rattus norvegicus [9]): causing seizures
Cc1nn(C)c(NC(=O)CNCCCN2CCCCC2)c1C(=O)c1ccccc1F | > 10 µM | 100 mg/kg | 16 mg/kg | 
CC(=O)Nc1c(C(=O)c2ccccc2F)c(C)nn1C |  | 30 mg/kg |  | Clonic seizures (Rattus norvegicus [8]): causing seizures
CN1CCc2cccc3c2[C@H]1Cc1ccc(O)c(O)c1-3 [APOMORPHINE] |  |  |  | Control (Rattus norvegicus [10]): 75%
CCCNc1c(C(=O)c2ccccc2F)c(C)nn1C |  | < 10 mg/kg |  | Clonic seizures (Rattus norvegicus [8]): causing seizures
CNc1c(C(=O)c2ccccc2F)c(C)nn1C |  | 30 mg/kg |  | Clonic seizures (Rattus norvegicus [8]): causing seizures
Cc1nn(C)c(NC(=O)CNCCCN2CCCC(C)C2)c1C(=O)c1ccccc1F (stereo not given) | > 10 µM | 100 mg/kg | 100 mg/kg | 
Cc1nn(C)c(NC(=O)C(C)N2CCCC2)c1C(=O)c1ccccc1F (stereo not given) | > 10 µM | 100 mg/kg | > 100 mg/kg | 
Cc1nn(C)c(NC(=O)CNCCCN(C)C)c1C(=O)c1ccccc1F | > 10 µM | 80 mg/kg | 56 mg/kg | 
Cc1nn(C)c(NC(=O)CNCCN2CCCCC2)c1C(=O)c1ccccc1F | > 10 µM | 30 mg/kg | 38 mg/kg | 
Cc1nn(C)c(NC(=O)CN2CCC(c3ccccc3)CC2)c1C(=O)c1ccccc1F | > 10 µM | 30 mg/kg | 100 mg/kg | 
O=C(CCCN1CCC(O)(c2ccc(Cl)cc2)CC1)c1ccc(F)cc1 [HALOPERIDOL] |  |  |  | IC50 [11]: > 10 µM; IC50 [12]: > 10 µM; Control (Rattus norvegicus [13]): 348.9%; Control (Rattus norvegicus [14]): 224%
CC(C)C[C@H]1C(=O)N2CCC[C@H]2[C@]2(O)O[C@](NC(=O)[C@@H]3C=C4c5cccc6[nH]c(Br)c(c56)C[C@H]4N(C)C3)(C(C)C)C(=O)N12 [BROMOCRIPTINE] |  |  |  | Control (Rattus norvegicus [14]): 32.7%; Control (Rattus norvegicus [15]): 82.4%
Cc1nn(C)c(NC(=O)CCN2CCCC2)c1C(=O)c1ccccc1F | > 10 µM | 100 mg/kg | 15 mg/kg | 
OCCN1CCN(CCCN2c3ccccc3Sc3ccc(C(F)(F)F)cc32)CC1 [FLUPHENAZINE] |  |  |  | IC50 (Adenylate cyclase): 0.08 µM
Cc1nn(C)c(NC(=O)CNCCCN2CCC(C)CC2)c1C(=O)c1ccccc1F | > 10 µM | 100 mg/kg |  | 
Cc1nn(C)c(N(C)C(=O)CNCCCN2CCCCC2C)c1C(=O)c1ccccc1F (stereo not given) | > 10 µM | > 100 mg/kg | > 100 mg/kg | 
CN1CCN(C2=Nc3cc(Cl)ccc3Nc3ccccc32)CC1 [CLOZAPINE] |  |  |  | IC50 [16]: > 10 µM; minimal effective dose [17]: > 30 mg/kg; MED (Canis familiaris): Active; ED50 (Mus musculus [5]): 10 mg/kg; ED50 (Mus musculus [18]): 5.65 mg/kg; ED50 (Rattus norvegicus [19]): 22 mg/kg; ED50 [20]: 4.1 mg/kg
Cc1nn(C)c(NC(=O)CN2CCCC2)c1C(=O)c1ccccc1F | > 10 µM | 30 mg/kg | 48 mg/kg | 
